Results published in ChEMBL document CHEMBL1124321, “Design of potent linear alpha-melanotropin 4-10 analogues modified in positions 5 and 10” (J Med Chem, 1989).
Non-standard residues stand in square brackets, D forms with d. Residues, ends and D or L forms follow the SMILES beside them. Nle = CCCC[C@H](N)C(=O)O

Experiments:
lizard = experiment: In vitro potency in lizard (Anolis carolinensis) skin bioassay relative to alpha-MSH; assay type: functional
Method in brief: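 Isolated skins incubated in vitro with peptide across the full log dose-response range. Darkening from melanosome dispersion into melanophore dendrites is read as surface reflectance on a reflectometer and expressed as percent response versus the time-zero value. Each point is a mean ± SE of 6 or more skins. Potency is taken from the dose-response curves relative to α-MSH.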

[1] = system: Melanocyte-stimulating hormone receptor (Rana pipiens); experiment: In vitro potency in frog (Rana pipiens) skin assay relative to alpha-MSH

Compound | Activity [1] | Activity (lizard)
CCCC[C@H](NC(C)=O)C(=O)N[C@@H](CC(=O)O)C(=O)N[C@@H](Cc1c[nH]cn1)C(=O)N[C@H](Cc1ccccc1)C(=O)N[C@@H](CCCN=C(N)N)C(=O)N[C@@H](Cc1c[nH]c2ccccc12)C(=O)NCC(N)=O | 0.1 | 8
CCCC[C@H](NC(C)=O)C(=O)N[C@@H](CCC(=O)O)C(=O)N[C@@H](Cc1c[nH]cn1)C(=O)N[C@H](Cc1ccccc1)C(=O)N[C@@H](CCCN=C(N)N)C(=O)N[C@@H](Cc1c[nH]c2ccccc12)C(=O)N[C@@H](CCCCN)C(=O)NCC(=O)N1CCC[C@H]1C(=O)N[C@H](C(N)=O)C(C)C (Ac-[Nle]EH[dF]RWKGPV-NH2) | 0.8 | 8
CCCC[C@H](NC(=O)[C@H](CO)NC(=O)[C@H](Cc1ccc(O)cc1)NC(=O)[C@H](CO)NC(C)=O)C(=O)N[C@@H](CC(=O)O)C(=O)N[C@@H](Cc1c[nH]cn1)C(=O)N[C@H](Cc1ccccc1)C(=O)N[C@@H](CCCN=C(N)N)C(=O)N[C@@H](Cc1c[nH]c2ccccc12)C(=O)N[C@@H](CCCCN)C(=O)NCC(=O)N1CCC[C@H]1C(=O)N[C@H](C(N)=O)C(C)C (Ac-SYS[Nle]DH[dF]RWKGPV-NH2) | 9 | 8
CCCC[C@H](NC(C)=O)C(=O)N[C@@H](CC(=O)O)C(=O)N[C@@H](Cc1c[nH]cn1)C(=O)N[C@H](Cc1ccccc1)C(=O)N[C@@H](CCCN=C(N)N)C(=O)N[C@@H](Cc1c[nH]c2ccccc12)C(=O)N[C@@H](CCCCN)C(=O)NCC(=O)N1CCC[C@H]1C(=O)N[C@H](C(N)=O)C(C)C (Ac-[Nle]DH[dF]RWKGPV-NH2) | 1 | 10
CCCC[C@H](NC(C)=O)C(=O)N[C@@H](CC(=O)O)C(=O)N[C@@H](Cc1c[nH]cn1)C(=O)N[C@H](Cc1ccccc1)C(=O)N[C@@H](CCCN=C(N)N)C(=O)N[C@@H](Cc1c[nH]c2ccccc12)C(=O)N[C@@H](CCCCN)C(N)=O | – | 8
CCCC[C@H](NC(C)=O)C(=O)N[C@@H](CCC(=O)O)C(=O)N[C@@H](Cc1c[nH]cn1)C(=O)N[C@H](Cc1ccccc1)C(=O)N[C@@H](CCCN=C(N)N)C(=O)N[C@@H](Cc1c[nH]c2ccccc12)C(=O)N[C@@H](CCN)C(N)=O | 0.9 | 10
CCCC[C@H](NC(C)=O)C(=O)N[C@@H](CC(=O)O)C(=O)N[C@@H](Cc1c[nH]cn1)C(=O)N[C@@H](Cc1ccccc1)C(=O)N[C@@H](CCCN=C(N)N)C(=O)N[C@@H](Cc1c[nH]c2ccccc12)C(=O)N[C@@H](CCCCN)C(N)=O | – | 0.08
CCCC[C@H](NC(=O)[C@H](CO)NC(=O)[C@H](Cc1ccc(O)cc1)NC(=O)[C@H](CO)NC(C)=O)C(=O)N[C@@H](CCC(=O)O)C(=O)N[C@@H](Cc1c[nH]cn1)C(=O)N[C@H](Cc1ccccc1)C(=O)N[C@@H](CCCN=C(N)N)C(=O)N[C@@H](Cc1c[nH]c2ccccc12)C(=O)N[C@@H](CCCCN)C(=O)NCC(=O)N1CCC[C@H]1C(=O)N[C@H](C(N)=O)C(C)C (Ac-SYS[Nle]EH[dF]RWKGPV-NH2) | 6 | 8

The next lines start with results.

Activity [1] | Compound | Activity (lizard)
0.2 | CCCC[C@H](NC(C)=O)C(=O)N[C@@H](CC(=O)O)C(=O)N[C@@H](Cc1c[nH]cn1)C(=O)N[C@H](Cc1ccccc1)C(=O)N[C@@H](CCCN=C(N)N)C(=O)N[C@@H](Cc1c[nH]c2ccccc12)C(=O)N[C@@H](CN)C(N)=O | 8
0.9 | CCCC[C@H](NC(C)=O)C(=O)N[C@@H](CC(=O)O)C(=O)N[C@@H](Cc1c[nH]cn1)C(=O)N[C@H](Cc1ccccc1)C(=O)N[C@@H](CCCN=C(N)N)C(=O)N[C@@H](Cc1c[nH]c2ccccc12)C(=O)N[C@@H](CCCN)C(N)=O | 10
0.6 | CCCC[C@H](NC(C)=O)C(=O)N[C@@H](CCC(=O)O)C(=O)N[C@@H](Cc1c[nH]cn1)C(=O)N[C@H](Cc1ccccc1)C(=O)N[C@@H](CCCN=C(N)N)C(=O)N[C@@H](Cc1c[nH]c2ccccc12)C(=O)N[C@@H](CCCN)C(N)=O | 8
0.9 | CCCC[C@H](NC(C)=O)C(=O)N[C@@H](CC(=O)O)C(=O)N[C@@H](Cc1c[nH]cn1)C(=O)N[C@H](Cc1ccccc1)C(=O)N[C@@H](CCCN=C(N)N)C(=O)N[C@@H](Cc1c[nH]c2ccccc12)C(=O)N[C@@H](CCN)C(N)=O | 50
0.001 | CCCC[C@H](NC(C)=O)C(=O)N[C@@H](CCC(=O)O)C(=O)N[C@@H](Cc1c[nH]cn1)C(=O)N[C@@H](Cc1ccccc1)C(=O)N[C@@H](CCCN=C(N)N)C(=O)N[C@@H](Cc1c[nH]c2ccccc12)C(=O)N[C@@H](CCCCN)C(N)=O | 0.08
0.2 | CCCC[C@H](NC(C)=O)C(=O)N[C@@H](CCC(=O)O)C(=O)N[C@@H](Cc1c[nH]cn1)C(=O)N[C@H](Cc1ccccc1)C(=O)N[C@@H](CCCN=C(N)N)C(=O)N[C@@H](Cc1c[nH]c2ccccc12)C(=O)N[C@@H](CCCCN)C(N)=O | 8
